The values that follow come from ChEMBL document CHEMBL1240380, “Acinetobacter baumannii increases tolerance to antibiotics in response to monovalent cations” (Antimicrob Agents Chemother, 2010).

Calls of active or inactive are those of the source. The rule behind the calls is not given here.

For test [1], the system named is Acinetobacter baumannii. The test can be described thus: Antibacterial activity against Acinetobacter baumannii isolate 4860 isolated from human urine. It is filed as functional, organism-based.
Test [2] relates to Acinetobacter baumannii. Description: Antibacterial activity against Acinetobacter baumannii ATCC 17978 isolated from human CSF. The class given is functional, organism-based.
In test [3] the test system is Acinetobacter baumannii. The test can be described thus: Antibacterial activity against Acinetobacter baumannii isolate 510 isolated from human sputum. It is filed as functional, organism-based.
Test [4] has as its system Acinetobacter baumannii. Description: Antibacterial activity against Acinetobacter baumannii isolate 5191 isolated from human urine. The class given is functional, organism-based.
The subject of test [5] is Acinetobacter baumannii. The test can be described thus: Antibacterial activity against Acinetobacter baumannii isolate 2898 isolated from human ankle. The class given is functional, organism-based.
The test system of test [6] is Acinetobacter baumannii. The test can be described thus: Antibacterial activity against Acinetobacter baumannii isolate 2824 isolated from human urine. It is filed as functional, organism-based.
In test [7] the test system is Acinetobacter baumannii. The test can be described thus: Antibacterial activity against Acinetobacter baumannii ATCC 17978 assessed as bacterial growth at 4.5 mg/L in presence of 150 mM NaCl. It is filed as functional. In outline:
(§1)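 Overnight cultures were diluted 1:100 in NaCl-free MHB and grown to OD600 0.4. They were then diluted to 10^5 CFU/ml in MHB with or without 150 mM NaCl, plus or minus antibiotic. Growth was run in triplicate for 12 h at 37°C with shaking at 180 rpm, and OD600 was read every 2 h.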

In test [8] the test system is Acinetobacter baumannii. The test can be described thus: Antibacterial activity against Acinetobacter baumannii using MHB medium assessed as bacterial growth at 4.5 mg/L in presence of 150 mM of KCl. The class given is functional, organism-based. The method in brief:
(§2)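 Growth-curve challenge with 150 mM KCl in place of NaCl. Overnight cultures were diluted 1:100 in NaCl-free MHB and grown to OD600 0.4. They were then diluted to 10^5 CFU/ml in MHB with or without 150 mM KCl, plus antibiotic. Cultures ran in triplicate for 12 h at 37°C with shaking at 180 rpm, and OD600 was read every 2 h.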

Test [9] deals with Acinetobacter baumannii. The test can be described thus: Antibacterial activity against Acinetobacter baumannii using MHB medium with 150 mM assessed as bacterial growth at 4.5 mg/L after 12 hrs in presence of 30 mg/L efflux pump inhibitor PAbetaN. The class given is functional, organism-based.
Test [10] deals with Acinetobacter baumannii. The test can be described thus: Antibacterial activity against Acinetobacter baumannii using MHB medium assessed as bacterial growth at 4.5 mg/L after 12 hrs in presence of 30 mg/L efflux pump inhibitor PAbetaN. The class given is functional, organism-based.
For test [11], the system named is Acinetobacter baumannii. Description: Antibacterial activity against Acinetobacter baumannii ATCC 17978 assessed as bacterial growth at 0.09 mg/L in presence of 150 mM NaCl. The class given is functional, organism-based. In outline: as §1
The subject of test [12] is Acinetobacter baumannii. The test can be described thus: Antibacterial activity against Acinetobacter baumannii using MHB medium assessed as bacterial growth at 0.09 mg/L in presence of 150 mM of KCl. It is filed as functional, organism-based. The method in brief:
as §2

Test [13] has as its system Acinetobacter baumannii. The test can be described thus: Antibacterial activity against Acinetobacter baumannii ATCC 17978 assessed as bacterial growth at 0.0625 mg/L in presence of 150 mM NaCl. The class given is functional. The method in brief: as §1
In test [14] the test system is Acinetobacter baumannii. Description: Antibacterial activity against Acinetobacter baumannii ATCC 17978 assessed as bacterial growth at 1.125 mg/L in presence of 150 mM NaCl. The class given is functional. The method in brief:
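Strain grown overnight, diluted 1:100 in MHB without NaCl and grown to OD600 0.4. Then diluted to 10^5 CFU/ml in MHB supplemented with 150 mM NaCl, with or without gentamicin 1.125 mg/liter. Incubated 12 h at 37°C with shaking at 180 rpm, in triplicate. Growth followed by OD600 every 2 h.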

As to `NC[C@H]1O[C@H](O[C@H]2[C@H](O)[C@@H](O[C@H]3O[C@H](CO)[C@@H](O)[C@H](N)[C@H]3O)[C@H](N)C[C@@H]2N)[C@H](N)C[C@@H]1O`, the outcome in the test on Acinetobacter baumannii [1], with Acinetobacter baumannii [3], in the test with Acinetobacter baumannii [4], in the test on Acinetobacter baumannii [5] and with Acinetobacter baumannii [6] was inactive. Besides, the outcome in the test with Acinetobacter baumannii [2] was Active.
As to `CO/N=C(\C(=O)N[C@@H]1C(=O)N2C(C(=O)[O-])=C(C[N+]3(C)CCCC3)CS[C@H]12)c1csc(N)n1`, the outcome in the test on Acinetobacter baumannii [1], with Acinetobacter baumannii [3], in the test with Acinetobacter baumannii [4], in the test on Acinetobacter baumannii [5] and with Acinetobacter baumannii [6] was inactive. For the same compound, the outcome with Acinetobacter baumannii [2] was Active.
Take `NCC[C@H](O)C(=O)N[C@@H]1C[C@H](N)[C@@H](O[C@H]2O[C@H](CN)[C@@H](O)[C@H](O)[C@H]2O)[C@H](O)[C@H]1O[C@H]1O[C@H](CO)[C@@H](O)[C@H](N)[C@H]1O`: the result in the test with Acinetobacter baumannii [1], in the test with Acinetobacter baumannii [7], in the test on Acinetobacter baumannii [3], in the test on Acinetobacter baumannii [8], in the test with Acinetobacter baumannii [9] and with Acinetobacter baumannii [4] was inactive. Also, the outcome with Acinetobacter baumannii [5] and in the test with Acinetobacter baumannii [6] was inactive. Moreover, the result with Acinetobacter baumannii [2] and in the test with Acinetobacter baumannii [10] was Active.
Consider `CC(C)(O/N=C(\C(=O)N[C@@H]1C(=O)N2C(C(=O)[O-])=C(C[n+]3ccccc3)CS[C@H]12)c1csc(N)n1)C(=O)O`, for which the outcome in the test on Acinetobacter baumannii [1], with Acinetobacter baumannii [3], with Acinetobacter baumannii [4], in the test on Acinetobacter baumannii [5] and in the test with Acinetobacter baumannii [6] was inactive.
Regarding `O=C(O)c1cn(C2CC2)c2cc(N3CCNCC3)c(F)cc2c1=O`, the outcome with Acinetobacter baumannii [1], in the test with Acinetobacter baumannii [3], with Acinetobacter baumannii [4], in the test with Acinetobacter baumannii [5] and in the test with Acinetobacter baumannii [6] was inactive.
As to `CO/N=C(\C(=O)N[C@@H]1C(=O)N2C(C(=O)O)=C(COC(C)=O)CS[C@H]12)c1csc(N)n1`, the result in the test on Acinetobacter baumannii [1], in the test with Acinetobacter baumannii [3], with Acinetobacter baumannii [4], with Acinetobacter baumannii [5] and in the test on Acinetobacter baumannii [6] was inactive.
For the compound `CN(C)[C@@H]1C(O)=C(C(N)=O)C(=O)[C@@]2(O)C(O)=C3C(=O)c4c(O)cccc4[C@@](C)(O)[C@H]3C[C@@H]12`, the result with Acinetobacter baumannii [1], in the test on Acinetobacter baumannii [4] and with Acinetobacter baumannii [6] was inactive.
With `C[C@H]1COc2c(N3CCN(C)CC3)c(F)cc3c(=O)c(C(=O)O)cn1c23`, the outcome in the test with Acinetobacter baumannii [1], with Acinetobacter baumannii [11], in the test on Acinetobacter baumannii [12], in the test with Acinetobacter baumannii [4] and in the test on Acinetobacter baumannii [6] was inactive.
As to `C[C@@H](O)[C@H]1C(=O)N2C(C(=O)O)=C(SCCNC=N)C[C@H]12`, the outcome in the test on Acinetobacter baumannii [1], with Acinetobacter baumannii [2], with Acinetobacter baumannii [3], in the test with Acinetobacter baumannii [4], in the test on Acinetobacter baumannii [5] and in the test on Acinetobacter baumannii [6] was Active. Also, the outcome in the test with Acinetobacter baumannii [13] was inactive.
Take GENTAMICIN: the result in the test on Acinetobacter baumannii [1], in the test on Acinetobacter baumannii [3], in the test with Acinetobacter baumannii [4], in the test with Acinetobacter baumannii [5], with Acinetobacter baumannii [6] and with Acinetobacter baumannii [14] was inactive. Besides, the result in the test on Acinetobacter baumannii [2] was Active.
For `C[C@H]1[C@H](NC(=O)/C(=N\OC(C)(C)C(=O)O)c2csc(N)n2)C(=O)N1S(=O)(=O)O`, the result in the test on Acinetobacter baumannii [1], with Acinetobacter baumannii [2], in the test with Acinetobacter baumannii [3], in the test on Acinetobacter baumannii [4], in the test with Acinetobacter baumannii [5] and in the test on Acinetobacter baumannii [6] was inactive.
In the case of `CO/N=C(\C(=O)N[C@@H]1C(=O)N2C(C(=O)O)=C(CSc3nc(=O)c(O)nn3C)CS[C@H]12)c1csc(N)n1`, the result in the test on Acinetobacter baumannii [1], with Acinetobacter baumannii [3], in the test with Acinetobacter baumannii [4], with Acinetobacter baumannii [5] and in the test with Acinetobacter baumannii [6] was inactive.
Consider `C[C@@H](O)[C@H]1C(=O)N2C(C(=O)O)=C(S[C@@H]3CN[C@H](C(=O)N(C)C)C3)[C@H](C)[C@H]12`, for which the outcome with Acinetobacter baumannii [2], in the test with Acinetobacter baumannii [3], in the test on Acinetobacter baumannii [5] and in the test with Acinetobacter baumannii [6] was Active.
